What all share (assay type): functional
One assay relates to K562. The assay can be described thus: Growth inhibition of human K562 cells at 10 uM after 48 hrs by coulter counter analysis. The note with it: K562, 48 h, read-out: GI. The procedure, abridged: (§1)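 Single-dose NCI 60-line panel screen of test compounds. Cells grown in RPMI 1640 with 10% FBS. Compounds dissolved in DMSO, then diluted in phosphate buffer saline (final DMSO below 1%). Wells run in duplicate at 6 × 10⁴ cells/ml. Controls held PBS and DMSO at matching dilutions. Incubation 48 h at 37 °C under humidified 5% CO2. Cells diluted tenfold in saline and counted by Coulter counter. Percent growth inhibition taken from mean-graph of treated-cell growth.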

The next assay concerns RPMI-8226. The experiment in a line: Growth inhibition of human RPMI8226 cells at 10 uM after 48 hrs by coulter counter analysis. The note with it: RPMI-8226, 48 h, read-out: GI. The procedure, abridged:
as §1

For the next assay, the system named is A549. The assay can be described thus: Growth inhibition of human A549/ATCC cells at 10 uM after 48 hrs by coulter counter analysis. The note with it: A549, 48 h, read-out: GI. The procedure, abridged:
as §1

In another assay the test system is HOP-62. The experiment in a line: Growth inhibition of human HOP62 cells at 10 uM after 48 hrs by coulter counter analysis. The note with it: HOP-62, 48 h, read-out: GI. The procedure, abridged: as §1
Another assay deals with NCI-H226. The assay can be described thus: Growth inhibition of human NCI-H226 cells at 10 uM after 48 hrs by coulter counter analysis. Particulars: NCI-H226, 48 h, read-out: GI. The procedure, abridged: as §1
The next assay concerns NCI-H522. The assay can be described thus: Growth inhibition of human NCI-H522 cells at 10 uM after 48 hrs by coulter counter analysis. Particulars: NCI-H522, 48 h, read-out: GI. The procedure, abridged: as §1
In the next assay the test system is HCT-15. The assay can be described thus: Growth inhibition of human HCT15 cells at 10 uM after 48 hrs by coulter counter analysis. Particulars: HCT-15, 48 h, read-out: GI. The procedure, abridged:
as §1

The next assay relates to HT-29. The experiment in a line: Growth inhibition of human HT-29 cells at 10 uM after 48 hrs by coulter counter analysis. Particulars: HT-29, 48 h, read-out: GI. The procedure, abridged:
as §1

The next assay has as its system SW-620. The experiment in a line: Growth inhibition of human SW620 cells at 10 uM after 48 hrs by coulter counter analysis. Particulars: SW-620, 48 h, read-out: GI. The procedure, abridged:
(§2)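 Single-dose screen in the NCI 60 cell line panel. Cells grown in RPMI 1640 with 10% FBS. Compounds dissolved in DMSO and diluted in phosphate buffered saline, final DMSO under 1%. Duplicate wells seeded from culture at 6 × 10⁴ cells/ml. Incubated 48 h at 37 °C, humidified, 5% CO2. Cells diluted tenfold in saline and Coulter-counted. Percent growth inhibition computed against PBS/DMSO controls.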

A further assay deals with SF-268. The experiment in a line: Growth inhibition of human SF268 cells at 10 uM after 48 hrs by coulter counter analysis. Particulars: SF-268, 48 h, read-out: GI. The procedure, abridged: as §1
Another assay concerns SF-295. The assay can be described thus: Growth inhibition of human SF295 cells at 10 uM after 48 hrs by coulter counter analysis. Particulars: SF-295, 48 h, read-out: GI. The procedure, abridged: as §1
A further assay has as its system U-251. The experiment in a line: Growth inhibition of human U251 cells at 10 uM after 48 hrs by coulter counter analysis. The note with it: U-251, 48 h, read-out: GI. The procedure, abridged:
as §2

The next assay deals with SK-MEL-5. The assay can be described thus: Growth inhibition of human SK-MEL-5 cells at 10 uM after 48 hrs by coulter counter analysis. Particulars: SK-MEL-5, 48 h, read-out: GI. The procedure, abridged: as §1
For the next assay, the system named is UACC-62. The assay can be described thus: Growth inhibition of human UACC62 cells at 10 uM after 48 hrs by coulter counter analysis. Particulars: UACC-62, 48 h, read-out: GI. The procedure, abridged:
as §2

For a further assay, the system named is OVCAR-4. The assay can be described thus: Growth inhibition of human OVCAR4 cells at 10 uM after 48 hrs by coulter counter analysis. The note with it: OVCAR-4, 48 h, read-out: GI. The procedure, abridged:
as §1

The subject of the next assay is OVCAR-5. The experiment in a line: Growth inhibition of human OVCAR5 cells at 10 uM after 48 hrs by coulter counter analysis. The note with it: OVCAR-5, 48 h, read-out: GI. The procedure, abridged: as §1
The nature of assay [1]: Growth inhibition of human NCI-ADR-RES cells at 10 uM after 48 hrs by coulter counter analysis. The note with it: read-out: GI. The procedure, abridged: as §1
The test system of the next assay is A498. The experiment in a line: Growth inhibition of human A498 cells at 10 uM after 48 hrs by coulter counter analysis. The note with it: A498, 48 h, read-out: GI. The procedure, abridged:
as §1

The test system of a further assay is RXF 393. The assay can be described thus: Growth inhibition of human RXF393 cells at 10 uM after 48 hrs by coulter counter analysis. The note with it: RXF 393, 48 h, read-out: GI. The procedure, abridged:
as §1

For a further assay, the system named is UO-31. The experiment in a line: Growth inhibition of human UO31 cells at 10 uM after 48 hrs by coulter counter analysis. The note with it: UO-31, 48 h, read-out: GI. The procedure, abridged:
as §2

A further assay relates to DU-145. The assay can be described thus: Growth inhibition of human DU145 cells at 10 uM after 48 hrs by coulter counter analysis. The note with it: DU-145, 48 h, read-out: GI. The procedure, abridged: as §1
The test system of a further assay is MDA-MB-231. The experiment in a line: Growth inhibition of human MDA-MB-231 cells at 10 uM after 48 hrs by coulter counter analysis. The note with it: MDA-MB-231, 48 h, read-out: GI. The procedure, abridged: as §1
Assay [2] in a line: Growth inhibition of human Hs 578T cells at 10 uM after 48 hrs by coulter counter analysis. The note with it: read-out: GI. The procedure, abridged: as §1

Inhibition of growth data for six compounds are collected here from ChEMBL document CHEMBL2040727, “Substituted thiazoles VI. Synthesis and antitumor activity of new 2-acetamido- and 2 or 3-propanamido-thiazole analogs” (2012).

On to `CCOC(=O)c1sc(NC(=O)CCN2CCN(C)CC2)nc1C`, for which the inhibition of growth at 10 µM is less than 10% in the assay with K562; less than 10% in the assay with RPMI-8226; less than 10% in the assay on A549; less than 10% with HOP-62; less than 10% in the assay on NCI-H226; 12.9% in the assay on NCI-H522. The inhibition of growth at 10 µM with HCT-15, in the assay with HT-29, with SW-620, in the assay on SF-268, in the assay on SF-295 and in the assay with U-251 was less than 10% each time. For the same compound, the inhibition of growth at 10 µM (in the assay with SK-MEL-5; with UACC-62; in the assay on OVCAR-4; in the assay with OVCAR-5; in assay [1]; with A498) was less than 10% in each case. Also, the inhibition of growth at 10 µM in the assay with RXF 393 is less than 10%; in the assay on UO-31, 19.3%; in the assay on DU-145 it was less than 10%; with MDA-MB-231 it was less than 10%; in assay [2], less than 10%.
Consider `CCOC(=O)c1sc(NC(=O)CCN2CCN(c3ccccc3)CC2)nc1C`, for which the inhibition of growth at 10 µM in the assay with K562, in the assay with RPMI-8226, in the assay on A549, in the assay on HOP-62, in the assay on NCI-H226 and in the assay with NCI-H522 was less than 10% in each case. Also, the inhibition of growth at 10 µM in the assay with HCT-15, in the assay with HT-29, in the assay with SW-620, in the assay on SF-268, in the assay with SF-295 and in the assay with U-251 was less than 10% each time. Further, the inhibition of growth at 10 µM with SK-MEL-5 was less than 10%; in the assay on UACC-62, less than 10%; in the assay on OVCAR-4, less than 10%; in the assay with OVCAR-5 it was less than 10%; in assay [1] it was less than 10%; in the assay on A498, 12.8%. For the same compound, the inhibition of growth at 10 µM in the assay on RXF 393 was less than 10%; in the assay with UO-31 it was 19.7%; in the assay with DU-145, less than 10%; with MDA-MB-231, less than 10%; in assay [2], less than 10%.
With `O=C(CCCl)Nc1nc(-c2ccccc2)cs1`, the inhibition of growth at 10 µM with K562 turned out to be 69.3%; with RPMI-8226, 93.1%; in the assay with A549 it was 53.1%; in the assay on HOP-62, 51.4%; in the assay with NCI-H226 it was 29.3%; in the assay with HCT-15 it was 73%. The inhibition of growth at 10 µM in the assay with HT-29 turned out to be 76.1%; with SW-620, 70.7%; with SF-268, 63%; in the assay with SF-295, 46.3%; in the assay on U-251 it was 55.8%; in the assay with SK-MEL-5, 48.9%. For the same compound, the inhibition of growth at 10 µM with UACC-62 amounted to 39%; with OVCAR-4, 24.8%; in the assay on OVCAR-5, 35.7%; in assay [1] it was 59.6%; in the assay on A498, 78.4%; in the assay on RXF 393 it was 80.4%. The inhibition of growth at 10 µM is 83.2% with UO-31, 89.8% in the assay on DU-145, 53.5% in the assay on MDA-MB-231 and less than 10% in assay [2].
As to `CN1CCN(CCC(=O)Nc2nc(-c3ccccc3)cs2)CC1`, the inhibition of growth at 10 µM in the assay on K562 is less than 10%; in the assay with RPMI-8226, 11.7%; in the assay with A549, less than 10%; in the assay with HOP-62, 14.5%; in the assay with NCI-H226, 17.4%; in the assay on NCI-H522 it was 16.5%. Also, the inhibition of growth at 10 µM in the assay on HCT-15, in the assay with HT-29, in the assay on SW-620, with SF-268, with SF-295 and in the assay with U-251 was less than 10% each time. In addition, the inhibition of growth at 10 µM is less than 10% in the assay with SK-MEL-5; 11.1% with UACC-62; less than 10% in the assay on OVCAR-4; less than 10% with OVCAR-5; 13% in [1]; less than 10% in the assay with A498. The inhibition of growth at 10 µM is 11.1% with RXF 393; 54% with UO-31; less than 10% with DU-145; 11.6% in the assay on MDA-MB-231; 10.5% in assay [2].
As for `O=C(CN1CCN(c2ccccc2)CC1)Nc1nc(-c2ccccc2)cs1`, the inhibition of growth at 10 µM with K562 is 20%; with RPMI-8226, 25%; in the assay with A549, 17.6%; in the assay on HOP-62 it was less than 10%; in the assay with NCI-H226, 19.1%; in the assay with NCI-H522, 29.7%. The inhibition of growth at 10 µM in the assay with HCT-15 is 54.6%; with HT-29 it was 23.8%; with SW-620, less than 10%; in the assay on SF-268, less than 10%; in the assay with SF-295 it was 15.9%; in the assay on U-251 it was less than 10%. In addition, the inhibition of growth at 10 µM with SK-MEL-5 was 31.9%; with UACC-62 it was 36.6%; with OVCAR-4, less than 10%; with OVCAR-5 it was less than 10%; in assay [1], 23%; with A498, 44.1%. Besides, the inhibition of growth at 10 µM in the assay on RXF 393 was less than 10%; with UO-31, 51.4%; with DU-145, less than 10%; with MDA-MB-231, 29.2%; in assay [2], less than 10%.
On to `O=C(CCN1CCN(c2ccccc2)CC1)Nc1nc(-c2ccccc2)cs1`, for which the inhibition of growth at 10 µM is 32.6% with K562; 16.8% with RPMI-8226; 17.9% in the assay on A549; 24.8% in the assay with HOP-62; 26.6% with NCI-H226; 21.3% with NCI-H522. Further, the inhibition of growth at 10 µM with HCT-15 was 20.6%; with HT-29 it was less than 10%; with SW-620, 10.9%; with SF-268, 22.3%; in the assay on SF-295, 13.6%; in the assay on U-251, 15.6%. Besides, the inhibition of growth at 10 µM in the assay on SK-MEL-5 was determined as 52.5%; in the assay on UACC-62 it was 33.2%; in the assay on OVCAR-4, 36.2%; in the assay with OVCAR-5, 18.8%; in [1] it was 34.6%; in the assay on A498 it was 67.5%. Besides, the inhibition of growth at 10 µM in the assay with RXF 393 was 11.8%; with UO-31, 68.9%; with DU-145 it was 18.2%; in the assay with MDA-MB-231 it was less than 10%; in assay [2], 14%.
